Experimental data as given in publication PMC5308917 (Science translational medicine, 2017).
One block for each compound: values may come before it. Where no end group is shown, it is not given here.

Assays:
[1] = test system: VEGFR2; assay: Proteasomal inhibition by lactacystin and total VEGFR2; assay type: cell-based, human; conditions: 5 μM lactacystin with varying concentrations of AXT107
[2] = Non-GLP safety studies after intravitreous injection; assay type: in vivo, rabbit; conditions: independent Clinical Research Organization
[3] = Fundus photography after intravitreous injection; assay type: in vivo, rabbit (Dutch Belted)
How it was run: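 Rabbits anaesthetized with IM ketamine (25 mg/kg) and xylazine (2.5 mg/kg), pupils dilated with 2.5% phenylephrine, conjunctiva cleaned with 5% povidone-iodine. Intravitreous injection of 50 μg test compound (or 500 μg comparator) in one eye and vehicle in the fellow eye. Fundus photographs taken 2 and 30 days after injection.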

[4] = biological target: integrin α5β1 (Homo sapiens, UniProt P05556+P08648); assay: Fluorescence anisotropy, integrin α5β1; assay type: binding
Sequence of integrin α5β1 (P08648 42-995 limits assumed): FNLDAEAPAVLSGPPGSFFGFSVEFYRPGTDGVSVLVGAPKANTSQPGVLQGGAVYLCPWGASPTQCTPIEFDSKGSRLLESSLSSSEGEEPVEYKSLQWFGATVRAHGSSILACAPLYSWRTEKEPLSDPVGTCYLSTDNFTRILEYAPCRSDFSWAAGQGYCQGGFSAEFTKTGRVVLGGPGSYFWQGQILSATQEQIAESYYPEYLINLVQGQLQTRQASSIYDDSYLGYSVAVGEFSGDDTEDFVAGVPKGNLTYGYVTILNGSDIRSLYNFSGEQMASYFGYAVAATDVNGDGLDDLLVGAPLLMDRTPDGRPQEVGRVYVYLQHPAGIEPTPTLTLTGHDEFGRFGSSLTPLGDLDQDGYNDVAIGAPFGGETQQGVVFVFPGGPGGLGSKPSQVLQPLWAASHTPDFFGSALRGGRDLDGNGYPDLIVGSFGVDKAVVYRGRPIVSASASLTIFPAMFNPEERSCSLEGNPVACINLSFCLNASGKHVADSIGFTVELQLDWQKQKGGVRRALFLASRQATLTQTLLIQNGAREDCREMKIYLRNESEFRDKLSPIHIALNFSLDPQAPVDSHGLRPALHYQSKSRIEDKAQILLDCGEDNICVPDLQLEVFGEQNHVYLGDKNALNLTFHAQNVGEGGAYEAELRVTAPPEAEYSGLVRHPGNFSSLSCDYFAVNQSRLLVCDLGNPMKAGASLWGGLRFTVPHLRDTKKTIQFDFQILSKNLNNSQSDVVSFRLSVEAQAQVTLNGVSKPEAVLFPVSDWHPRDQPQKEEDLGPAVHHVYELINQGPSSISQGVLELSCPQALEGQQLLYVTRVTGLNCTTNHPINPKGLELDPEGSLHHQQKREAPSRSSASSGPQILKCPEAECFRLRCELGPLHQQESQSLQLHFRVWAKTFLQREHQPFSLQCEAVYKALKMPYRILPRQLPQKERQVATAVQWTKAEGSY
Sequence of integrin α5β1 (P05556 21-728 limits assumed): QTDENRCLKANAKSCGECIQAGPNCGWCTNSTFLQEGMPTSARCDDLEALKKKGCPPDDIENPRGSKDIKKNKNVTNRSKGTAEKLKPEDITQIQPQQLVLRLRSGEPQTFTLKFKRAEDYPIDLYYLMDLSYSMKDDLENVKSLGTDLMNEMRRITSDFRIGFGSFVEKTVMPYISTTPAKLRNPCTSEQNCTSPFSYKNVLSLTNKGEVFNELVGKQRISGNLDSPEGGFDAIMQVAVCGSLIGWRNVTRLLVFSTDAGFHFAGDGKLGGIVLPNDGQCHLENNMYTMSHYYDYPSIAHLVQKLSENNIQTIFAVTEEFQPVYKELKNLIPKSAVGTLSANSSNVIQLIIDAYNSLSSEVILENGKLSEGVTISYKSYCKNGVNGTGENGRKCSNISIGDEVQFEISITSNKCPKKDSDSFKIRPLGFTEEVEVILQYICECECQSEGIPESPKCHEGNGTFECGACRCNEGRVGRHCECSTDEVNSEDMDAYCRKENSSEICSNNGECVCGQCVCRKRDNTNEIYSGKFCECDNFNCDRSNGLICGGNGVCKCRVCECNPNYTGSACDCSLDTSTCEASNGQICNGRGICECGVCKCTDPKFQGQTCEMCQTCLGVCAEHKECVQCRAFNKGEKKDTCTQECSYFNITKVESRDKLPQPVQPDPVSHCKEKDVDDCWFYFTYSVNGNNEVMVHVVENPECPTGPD
How it was run: (§1)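 FAM-labelled test compound (10 nM, dissolved in DMSO; final DMSO 0.0005%) mixed with 0–75 nM soluble recombinant heterodimeric integrin in 50 mM tris pH 7.5, 1 mM CaCl2, 1 mM MgCl2, 100 mM NaCl. Incubated on ice at least 30 min to reach equilibrium. Anisotropy read with vertically polarized excitation at 470 nm, detecting vertical and horizontal emission at 540 nm.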

[5] = biological target: integrin αvβ3 (Homo sapiens, UniProt P05106+P06756); assay: Fluorescence anisotropy, integrin αvβ3; assay type: binding
Sequence of integrin αvβ3 (P06756 31-992 limits assumed): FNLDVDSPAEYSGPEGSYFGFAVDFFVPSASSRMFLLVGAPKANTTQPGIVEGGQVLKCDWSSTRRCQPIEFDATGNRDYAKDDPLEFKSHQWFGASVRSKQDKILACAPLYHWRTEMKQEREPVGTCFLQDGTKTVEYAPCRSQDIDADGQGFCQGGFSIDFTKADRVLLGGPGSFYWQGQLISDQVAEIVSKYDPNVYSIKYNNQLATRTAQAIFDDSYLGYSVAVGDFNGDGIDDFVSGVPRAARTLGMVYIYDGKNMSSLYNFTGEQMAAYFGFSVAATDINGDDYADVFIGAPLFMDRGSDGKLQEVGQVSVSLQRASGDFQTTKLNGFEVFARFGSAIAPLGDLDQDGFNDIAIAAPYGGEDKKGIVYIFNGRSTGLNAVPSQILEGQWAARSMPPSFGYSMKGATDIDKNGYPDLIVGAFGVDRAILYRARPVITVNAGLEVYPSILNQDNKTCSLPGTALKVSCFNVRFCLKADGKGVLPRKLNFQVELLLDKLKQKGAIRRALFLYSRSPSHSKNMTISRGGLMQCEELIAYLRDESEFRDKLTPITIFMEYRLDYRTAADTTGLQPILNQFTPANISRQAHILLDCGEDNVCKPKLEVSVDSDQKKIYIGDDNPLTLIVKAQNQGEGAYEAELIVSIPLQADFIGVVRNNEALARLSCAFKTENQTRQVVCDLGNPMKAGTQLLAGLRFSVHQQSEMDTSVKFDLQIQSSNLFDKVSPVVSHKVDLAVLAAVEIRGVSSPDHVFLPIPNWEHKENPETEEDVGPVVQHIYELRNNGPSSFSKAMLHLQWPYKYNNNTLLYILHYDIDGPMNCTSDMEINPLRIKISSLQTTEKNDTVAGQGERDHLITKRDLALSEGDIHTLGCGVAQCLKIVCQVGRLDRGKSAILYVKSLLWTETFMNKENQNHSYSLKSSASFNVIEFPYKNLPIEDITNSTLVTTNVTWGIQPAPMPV
Sequence of integrin αvβ3 (P05106 27-718 limits assumed): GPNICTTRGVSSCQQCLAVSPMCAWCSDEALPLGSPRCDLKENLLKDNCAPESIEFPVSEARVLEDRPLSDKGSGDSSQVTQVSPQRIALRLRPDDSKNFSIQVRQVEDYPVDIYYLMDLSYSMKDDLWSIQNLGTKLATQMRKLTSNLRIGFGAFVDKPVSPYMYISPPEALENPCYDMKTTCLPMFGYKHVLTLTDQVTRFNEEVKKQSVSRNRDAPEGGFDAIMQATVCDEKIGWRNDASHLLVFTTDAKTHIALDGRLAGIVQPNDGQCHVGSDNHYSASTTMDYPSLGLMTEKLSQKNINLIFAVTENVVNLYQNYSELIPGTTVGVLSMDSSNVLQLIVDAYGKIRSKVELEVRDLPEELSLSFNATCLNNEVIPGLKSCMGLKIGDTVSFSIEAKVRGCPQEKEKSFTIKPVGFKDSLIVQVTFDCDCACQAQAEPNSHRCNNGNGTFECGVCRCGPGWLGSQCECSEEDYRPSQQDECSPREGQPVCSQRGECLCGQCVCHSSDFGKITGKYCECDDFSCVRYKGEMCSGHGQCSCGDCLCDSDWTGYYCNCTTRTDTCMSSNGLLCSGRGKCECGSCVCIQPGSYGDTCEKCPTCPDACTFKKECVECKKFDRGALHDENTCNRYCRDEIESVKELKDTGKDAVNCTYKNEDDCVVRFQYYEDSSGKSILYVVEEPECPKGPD
How it was run: as §1

[6] = test system: VEGF-induced vascular leakage; assay: VEGF-induced leakage in rabbit eyes; assay type: in vivo, rabbit (Dutch Belted)
How it was run: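 A single intravitreous dose of test compound (50 μg) or comparator (500 μg) was given in one eye, with vehicle in the fellow eye. VEGF (10 μg) was injected into both eyes on day 23, VFP done day 30, eyes rescanned without fluorescein day 43, VEGF (10 μg) reinjected both eyes day 53, VFP day 60. For VFP, 15 mg sodium fluorescein was given via ear vein. After 1 h, fluorescence was scanned retina-to-cornea, taking the AUC 5–7 mm in front of the retina.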

[7] = biological target: 5-carboxyfluorescein (5-FAM)-labeled AXT107; assay: fluorescence polarisation

Compound: CC(=O)N[C@@H](CSC(=O)[C@]1([C@@H](O)C(C)C)NC(=O)[C@H](C)[C@@H]1O)C(=O)O [lactacystin]
- AXT107-induced degradation of VEGFR2 [1]: reduced AXT107-induced degradation of VEGFR2

Compound: LRRFSTAPFAFIDINDVINF [AXT107]
- intraocular pressure [2]: no increase in intraocular pressure
- ocular media in the visual axis [2]: no degradation of the ocular media in the visual axis
- retinal toxicity [2]: no retinal toxicity
- gel-like depot in inferior vitreous, persistence ([3]; 50 μg intravitreous, 30 days after injection): still present in the same location 30 days after injection
- dissipation of gel-like depot ([3]; after intraocular injection, inferior vitreous): slowly dissipates over months
- Kd [4]: 2.21 nM
- Kd [5]: 1.29 nM

Compound: aflibercept: a VEGF-neutralizing protein, which is standard care for patients with NVAMD
- fluorescein in the mid-vitreous, day 60 (representative VFP scans) ([6]; 50 μg of AXT107 or 500 μg of aflibercept, VEGF rechallenge (10 μg) on day 53): higher levels
- leakage remaining at 60 days ([6]; 50 μg of AXT107 versus 500 μg of aflibercept, P < 0.05): 100%
- leakage vs fellow eye controls, day 60 (in words) ([6]; 500 μg of aflibercept, VEGF rechallenge (10 μg) on day 53, VFP day 60): not significantly reduced

- Kd [7]: 2.21 nM
Compound: soluble, recombinant α5β1 heterodimeric integrin (from UniProt P08648 42-1049; P05556 21-728) (complex)

- Kd [7]: 1.29 nM
Compound: soluble, recombinant αvβ3 heterodimeric integrin (from UniProt P06756 31-1048; P05106 27-718) (complex)
